Only some compounds are listed: those with a hit (about 4.7% of all), similar ones and a draw of the others.
IMP-1 inh – blocks Pseudomonas aeruginosa IMP-1 metallo-beta-lactamase | purified IMP-1, nitrocefin hydrolysis, epi-absorbance fluorescence | inhibition, % at 5.6 µM | 0.45% of 290,000 active | AID 1556;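 active = inhibition above the mean plus 3 SD of all compounds in the same screening run, cut at about 4.5% in these data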
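Material – recombinant IMP-1 enzyme, purified · Amount – IMP-1 0.2 nM before substrate addition · Medium – HEPES buffer pH 7.1 with ZnSO4 and Brij 35 · Timing – 25 °C, 15 min preincubation, 25 min reaction · Measured by – plate fluorescence quenching by hydrolysis product, ex 480/em 530 nm · Read-out – percent enzyme inhibition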
Jurkat NFkB inh – lowers PMA/ionomycin-induced NF-kB signal in Jurkat cells | 0.53% of 330,000 active | AID 435003 | inhibition, % at 4 µM | PMA/ionomycin-induced NF-kB luciferase reporter, luminescence; in the data active = inhibition above about 50%
Mdm2 MdmX PPI – disrupts the human Mdm2-MdmX interaction; O15151+Q00987; SaOS-2 split-luciferase Mdm2/MdmX complementation, luminescence; inhibition, % at 8 µM; 3% of 330,000 active; AID 485346;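 active = inhibition of at least 50% at 8 µM in the primary screen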
Target sequence (O15151 whole entry, looked up): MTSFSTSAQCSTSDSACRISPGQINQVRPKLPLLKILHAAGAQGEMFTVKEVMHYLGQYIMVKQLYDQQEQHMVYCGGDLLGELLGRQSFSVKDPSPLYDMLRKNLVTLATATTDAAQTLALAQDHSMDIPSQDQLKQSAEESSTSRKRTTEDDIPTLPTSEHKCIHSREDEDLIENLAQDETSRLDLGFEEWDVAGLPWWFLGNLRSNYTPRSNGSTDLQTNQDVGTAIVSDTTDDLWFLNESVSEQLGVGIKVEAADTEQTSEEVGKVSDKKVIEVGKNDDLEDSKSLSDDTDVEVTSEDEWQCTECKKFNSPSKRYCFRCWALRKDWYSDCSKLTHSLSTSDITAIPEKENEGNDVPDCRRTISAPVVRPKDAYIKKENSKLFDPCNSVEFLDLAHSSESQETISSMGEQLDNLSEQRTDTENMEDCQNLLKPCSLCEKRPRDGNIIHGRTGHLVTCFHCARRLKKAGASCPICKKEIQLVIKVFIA
Target sequence (Q00987 whole entry, looked up): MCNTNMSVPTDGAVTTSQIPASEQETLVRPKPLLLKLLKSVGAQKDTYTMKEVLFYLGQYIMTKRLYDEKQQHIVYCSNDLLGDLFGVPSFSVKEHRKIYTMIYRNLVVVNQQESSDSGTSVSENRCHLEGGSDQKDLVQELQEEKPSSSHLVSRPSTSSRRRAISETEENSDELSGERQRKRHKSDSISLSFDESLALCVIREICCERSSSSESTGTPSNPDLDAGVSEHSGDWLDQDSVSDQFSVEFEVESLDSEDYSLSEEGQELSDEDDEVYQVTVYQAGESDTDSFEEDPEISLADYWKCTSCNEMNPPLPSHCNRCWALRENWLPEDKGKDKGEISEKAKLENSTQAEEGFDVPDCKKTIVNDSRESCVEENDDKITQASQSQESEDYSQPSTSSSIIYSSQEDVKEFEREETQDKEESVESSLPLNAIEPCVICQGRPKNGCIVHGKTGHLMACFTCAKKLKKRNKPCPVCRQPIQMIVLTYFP
aSyn UTR inh – MLPCN primary screen, SNCA 5' untranslated region; 0.82% of 300,000 active; AID 1813; alpha-synuclein 5'UTR reporter, inhibitor activity; inhibition, % (tested at 7.5 µM); in the data active = inhibition above about 60%;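 also: H4 neuroglioblastoma cells stably carrying SNCA 5'UTR luciferase fusion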
697 NFkB inh – inhibitors of the PMA/ionomycin-induced NF-kB reporter in 697 B cells | inhibition, % at 4 µM | 697 B-cell NF-kB luciferase reporter, 16 h | AID 435022 | 0.33% of 330,000 active; in the data active = inhibition above about 35%
VIM-2 inhibitor – blocks Pseudomonas aeruginosa VIM-2 metallo-beta-lactamase; purified VIM-2, nitrocefin hydrolysis, epi-absorbance fluorescence; inhibition, % at 5.6 µM; 0.89% of 290,000 active; AID 1527;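 active = inhibition above the mean of all tested compounds plus 3 SD, cutoff set per screening run, cut at about 7.5% in these data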;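 also: red hydrolysis product quenches plate fluorescence so inhibitors raise well fluorescence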
Mdm2-MdmX conf – human Mdm2/MdmX binding inhibition, confirmed; 55% of 10,000 active; shares compounds with Mdm2 MdmX PPI; luminescent assay; inhibition, % at 8 µM; in the data active = inhibition above about 40%
FLuc counter – inhibits full-length luciferase, flagging false Mdm2/MdmX hits | shares compounds with Mdm2 MdmX PPI | SaOS-2 full-length luciferase counterscreen, luminescence | inhibition, % at 8 µM | 77% of 6,200 active;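 active = mean inhibition at 8 µM reaching about 37%, which flags the compound as non-specific, limit read from the data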;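 also: p53-null SaOS-2 cells with luciferase driven by a doxycycline-inducible promoter; compound on cells about two nights before reading with doxycycline added after day one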
Large screens that a line does not name were inactive (follow-up assays come after a bar, where shown).

COc1ccc(-c2oc(=O)c3cc(OC)c(OC)cc3c2/C=C/c2ccc(OC(C)=O)cc2)cc1	Mdm2 MdmX PPI 60 (no result: IMP-1 inh, aSyn UTR inh, VIM-2 inhibitor) | Mdm2-MdmX conf inactive | FLuc counter 63
O=C(N/N=C/c1ccc(Cl)c([N+](=O)[O-])c1)c1cnccn1	none
CCCCOc1ccc2c(c1)/C(=C(\C(Cl)=C(Cl)Cl)[N+](=O)[O-])N2	none
C=CCn1c(O)c(N=NC(=S)Nc2ccccc2F)c2cc(S(=O)(=O)N3CCOCC3)ccc21	Mdm2 MdmX PPI 64.0, aSyn UTR inh 77.9 | Mdm2-MdmX conf 44.1 | FLuc counter 50.0
COC(=O)N/N=C/c1cn(Cc2ccccc2F)c2ccccc12	none
CC(C)OCCCn1c(=O)c2ccccc2n2c(CCC(=O)N3CCN(c4ccccn4)CC3)nnc12	none
Cn1nnc2c[n+](CC(=O)c3ccc(Cl)cc3)cc(Br)c21	none
COc1cccc(C(=O)Nc2nnc(S(=O)(=O)N(C)Cc3ccc(F)cc3)s2)c1	none
Cc1cc(C)n(C(C)CNS(=O)(=O)c2ccc(C)c(C)c2)n1 (configuration not stated)	none
COC(=O)[C@@H](NCc1cccc(CN([C@H](C(=O)OC)C(C)C)S(C)(=O)=O)c1)C(C)C	none
COc1ccc(NC(=O)C#Cc2ccccc2)cc1OC	Mdm2 MdmX PPI 57 | Mdm2-MdmX conf inactive
COC(=O)c1c(C(=O)OC)c(-c2ccc(OC)cc2)n2c1CCC2	none
O=c1cc(CSc2ccc(Cl)cc2)nc(-c2ccccn2)[nH]1	Mdm2 MdmX PPI 89 | Mdm2-MdmX conf 78 | FLuc counter inactive
Cc1ccc(-c2nc3ncccc3o2)cc1NC(=O)c1cccs1	none
CC(C)N(C(=O)[C@H]1C[C@H](CC(=O)NCCCn2ccnc2)C(=O)N2CCc3c([nH]c4ccc(Cl)cc34)[C@]12C)C(C)C	none (no result: IMP-1 inh, Jurkat NFkB inh, aSyn UTR inh, VIM-2 inhibitor)
CCC1(C)Cc2c(sc(NC(=S)NC(=O)c3ccccc3)c2C#N)CO1 (configuration not stated)	none
COc1ccccc1N(CCC#N)C(=S)Nc1ccc(S(=O)(=O)N2CCOCC2)cc1	none (no result: IMP-1 inh, aSyn UTR inh, VIM-2 inhibitor)
C[N+]1([O-])[C@@H]2Cc3cc4c(cc3[C@@H]1Cc1cc3c(cc12)OCO3)OCO4 (some centres not stated)	none (no result: IMP-1 inh, VIM-2 inhibitor)
CC(=O)c1ccc(N2CCN(C(=O)c3cc4c(C)nc5ccccc5c4o3)CC2)cc1	none
CC1=CC(=Nc2c(C)n(C)n(-c3ccccc3)c2=O)C=CC1=O	Mdm2 MdmX PPI 69 | Mdm2-MdmX conf inactive
CCc1ccc(OCC(=O)NC(NC(=S)Nc2ccc(Cl)cc2)C(Cl)(Cl)Cl)cc1 (configuration not stated)	Mdm2 MdmX PPI 84.3 | Mdm2-MdmX conf 92.1 | FLuc counter inactive
COc1ccc(C(=O)NC(=S)Nc2cc3oc4ccccc4c3cc2OC)cc1	none
CC(Oc1ccc(Br)cc1)C(=O)Nc1nc(-c2ccccn2)cs1 (configuration not stated)	Mdm2 MdmX PPI 80 | Mdm2-MdmX conf 71 | FLuc counter inactive
C/C(=N\NC(=O)c1ccccn1)c1ccc(Cl)cc1	none
Oc1c(C(c2ccccn2)N2CCCCC2)cc(Cl)c2cccnc12 (configuration not stated)	Mdm2 MdmX PPI 65 | Mdm2-MdmX conf 46 | FLuc counter 43
CCCCCC1CCC(C(=O)N2CCOCC2)CC1 (configuration not stated)	none
COc1ccc(-c2csc3nc(-c4cccnc4)nc(Cl)c23)cc1OC	Mdm2 MdmX PPI 81, VIM-2 inhibitor 12 | Mdm2-MdmX conf inactive
CC1=CC(=C2C(=O)c3ccccc3C2=O)C=C(C)N1C	none
O=C(CN1CCN(c2ccc(F)cc2)CC1)Nc1ccccc1[N+](=O)[O-]	none
CCN(CC(=O)Nc1c(F)cccc1F)C(=O)c1ccc(N2CCOCC2)c([N+](=O)[O-])c1	none (no result: IMP-1 inh, VIM-2 inhibitor)
COc1ccccc1N(Cc1ccccc1)S(=O)(=O)c1cccc(C(=O)NC2CC(C)(C)NC(C)(C)C2)c1	Mdm2 MdmX PPI 97 (no result: IMP-1 inh, VIM-2 inhibitor) | Mdm2-MdmX conf 64 | FLuc counter 72
O=C(Nc1ccc([N+](=O)[O-])cc1)c1nc[nH]c1C(=O)NC1CCCCC1	Mdm2 MdmX PPI 67 | Mdm2-MdmX conf inactive
CC(C)(C)CC(=O)Nc1cc2c3c(c1)CCC(=O)N3CCC2	none
CCCc1cc(=O)[nH]c(SCC(=O)Nc2cc(C)on2)n1	none
Cc1cc(C)c2cc(CN(CCCN(C)C)C(=S)NCc3ccccc3)c(=O)[nH]c2c1	Mdm2 MdmX PPI 53 | Mdm2-MdmX conf inactive
O=C(c1nn2c(C(F)(F)F)cc(-c3ccco3)nc2c1Br)N1CCCc2ccccc21	Mdm2 MdmX PPI 56.7, aSyn UTR inh 92.9 | Mdm2-MdmX conf 44.0 | FLuc counter 48.3
Nc1nc(-c2ccccc2)cc(-c2ccccc2O)n1	Mdm2 MdmX PPI 80 | Mdm2-MdmX conf inactive
COc1cc(CNC2CCCC2)cc(Cl)c1OCc1ccc(F)cc1	none
CCN1CCN(Cc2ccc(NC(=O)c3ccc(C)c(NC(=O)c4nccnc4N)c3)cc2C(F)(F)F)CC1	Mdm2 MdmX PPI 97 (no result: IMP-1 inh, VIM-2 inhibitor) | Mdm2-MdmX conf 64 | FLuc counter 42
O=C1CN(C(=O)c2ccc3nc(Cc4cccc(Cl)c4)oc3c2)CCN1	none
O=C(Nc1ccc(F)cc1F)c1cccc(C(=O)Nc2ccc(F)cc2F)n1	Mdm2 MdmX PPI 95, aSyn UTR inh 87 | Mdm2-MdmX conf 87 | FLuc counter 50
CCC(=O)N1CCc2cc(S(=O)(=O)CCC(=O)NCc3ccccc3OC)ccc21	none
Cc1noc(C)c1NC(=O)N1CCN(Cc2ccccc2)CC1	none
Cc1c(C(=O)CN2CCCC(C)(C)C2)c2ccccc2n1C	none
CN(C)CCCn1c(=O)n(C2CCCCC2)c(=O)c2c3c(sc21)CCCCC3	Mdm2 MdmX PPI 90 (no result: IMP-1 inh, VIM-2 inhibitor) | Mdm2-MdmX conf 72 | FLuc counter 66
C(=N\Nc1ncnc2sc3c(c12)CCC3)/c1cccs1	Mdm2 MdmX PPI 58 | Mdm2-MdmX conf 50 | FLuc counter inactive
C=CCn1c(SCC(=O)Nc2sccc2C(N)=O)nc2sc(CC)cc2c1=O	Mdm2 MdmX PPI 59 | Mdm2-MdmX conf inactive | FLuc counter 74
Cc1c(Cl)cccc1NC(=S)N=Nc1c(O)n(CN2CCOCC2)c2ccccc12	Mdm2 MdmX PPI 81.9, aSyn UTR inh 64.5 | Mdm2-MdmX conf 63.1 | FLuc counter 51.4
COc1ccccc1NC(=O)N1CCC(c2nc3cc(C)c(C)cc3[nH]2)CC1	Mdm2 MdmX PPI 57, aSyn UTR inh 74 | Mdm2-MdmX conf 70 | FLuc counter 72
CCN(C(=O)c1ccc2c(Cl)c3c(nc2c1)CCC3)c1ccc(C)c(C)c1	Mdm2 MdmX PPI 53 | Mdm2-MdmX conf 43 | FLuc counter 82
